Source: ChEMBL document CHEMBL1159377, “Synthetic approach to exo-endo cross-conjugated cyclohexadienones and its application to the syntheses of dehydrobrachylaenolide, isodehydrochamaecynone, and trans-isodehydrochamaecynone” (J Nat Prod, 2003)

How the values were obtained:
[1] = system: Coptotermes formosanus; test: Insecticidal activity against Coptotermes formosanus assessed as mortality at 100 ppm after 1 day by filter paper contact method relative to control; format: functional
[2] = system: Coptotermes formosanus; test: Insecticidal activity against Coptotermes formosanus assessed as mortality at 1000 ppm after 1 day by filter paper contact method relative to control; format: functional
[3] = system: Coptotermes formosanus; test: Insecticidal activity against Coptotermes formosanus assessed as mortality at 1000 ppm after 5 days by filter paper contact method relative to control; format: functional
[4] = system: Coptotermes formosanus; test: Insecticidal activity against Coptotermes formosanus assessed as mortality at 100 ppm after 5 days by filter paper contact method relative to control; format: functional
[5] = system: Coptotermes formosanus; test: Insecticidal activity against Coptotermes formosanus assessed as mortality at 100 ppm after 2 days by filter paper contact method relative to control; format: functional
[6] = system: Coptotermes formosanus; test: Insecticidal activity against Coptotermes formosanus assessed as mortality at 1000 ppm after 2 days by filter paper contact method relative to control; format: functional
[7] = system: A549; test: Inhibition of IL-1-beta-induced ICAM1 protein expression in human A549 cells treated for 1 hr before IL1-beta challenge for 6 hrs; format: functional, cell-based
Summary of the method: (§1)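 A549 cells at 3 × 10⁴/well pretreated with compound 1 h, then IL-1β at 0.25 ng/mL final for 6 h. Cells fixed in 1% paraformaldehyde and blocked with 1% BSA overnight. Mouse anti-human ICAM-1 and peroxidase anti-mouse IgG each 60 min at 37 °C. o-Phenylenediamine/H₂O₂ substrate (citrate pH 5.3), 20 min dark, A415. Expression normalised between IL-1β-treated and unstimulated wells. Triplicate.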

[8] = Cytotoxicity against human A549 cells after 24 hrs at 1 uM by MTT assay relative to control; format: cell-based; conditions: read-out: T/C
Summary of the method: (§2)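 A549 lung carcinoma cells grown in RPMI 1640 with 10% fetal calf serum, 50 µM 2-mercaptoethanol and penicillin-streptomycin-neomycin. Cells incubated with or without compound for 24 h, with MTT (500 µg/mL) present for the last 4 h. Formazan solubilised overnight in 5% SDS, absorbance read at 595 nm. Viability (%) = (sample − background)/(control − background) × 100. Triplicate cultures, mean ± SD.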

[9] = system: A549; test: Inhibition of IL-1-beta-induced ICAM1 protein expression in human A549 cells at 1 uM treated for 1 hr before IL1-beta challenge for 6 hrs relative to control; format: functional; summary of the method: as §1
[10] = system: A549; test: Inhibition of IL-1-beta-induced ICAM1 protein expression in human A549 cells at 320 uM treated for 1 hr before IL1-beta challenge for 6 hrs relative to control; format: functional; summary of the method: as §1
[11] = Cytotoxicity against human A549 cells after 24 hrs at 10 uM by MTT assay relative to control; format: cell-based; conditions: read-out: T/C; summary of the method: as §2
[12] = system: A549; test: Cytotoxicity against human A549 cells after 24 hrs by MTT assay; format: cell-based; conditions: A549, 24 h
Summary of the method: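 A549 cells (RPMI 1640, 10% FCS, 50 µM 2-mercaptoethanol, antibiotics) incubated with test compound 24 h; MTT 500 µg/mL pulsed for final 4 h; formazan dissolved in 5% SDS overnight; absorbance 595 nm. Viability % = (sample − background)/(control − background) × 100. Triplicate cultures.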

[13] = Cytotoxicity against human A549 cells after 24 hrs at 3.2 uM by MTT assay relative to control; format: cell-based; conditions: read-out: T/C; summary of the method: as §2
[14] = Cytotoxicity against human A549 cells after 24 hrs at 320 uM by MTT assay relative to control; format: cell-based; conditions: read-out: T/C; summary of the method: as §2
[15] = system: A549; test: Inhibition of IL-1-beta-induced ICAM1 protein expression in human A549 cells at 1000 uM treated for 1 hr before IL1-beta challenge for 6 hrs relative to control; format: functional; summary of the method: as §1
[16] = system: A549; test: Inhibition of IL-1-beta-induced ICAM1 protein expression in human A549 cells at 32 uM treated for 1 hr before IL1-beta challenge for 6 hrs relative to control; format: functional; summary of the method: as §1
[17] = Cytotoxicity against human A549 cells after 24 hrs at 100 uM by MTT assay relative to control; format: cell-based; conditions: read-out: T/C; summary of the method: as §2
[18] = system: A549; test: Inhibition of IL-1-beta-induced ICAM1 protein expression in human A549 cells at 100 uM treated for 1 hr before IL1-beta challenge for 6 hrs relative to control; format: functional; summary of the method: as §1
[19] = system: A549; test: Inhibition of IL-1-beta-induced ICAM1 protein expression in human A549 cells at 10 uM treated for 1 hr before IL1-beta challenge for 6 hrs relative to control; format: functional; summary of the method: as §1
[20] = system: A549; test: Inhibition of IL-1-beta-induced ICAM1 protein expression in human A549 cells at 3.2 uM treated for 1 hr before IL1-beta challenge for 6 hrs relative to control; format: functional; summary of the method: as §1
[21] = Cytotoxicity against human A549 cells after 24 hrs at 1000 uM by MTT assay relative to control; format: cell-based; conditions: read-out: T/C; summary of the method: as §2
[22] = Cytotoxicity against human A549 cells after 24 hrs at 32 uM by MTT assay relative to control; format: cell-based; conditions: read-out: T/C; summary of the method: as §2
[23] = system: Coptotermes formosanus; test: Insecticidal activity against Coptotermes formosanus assessed as mortality at 1000 ppm after 7 days by filter paper contact method relative to control; format: functional
[24] = system: Coptotermes formosanus; test: Insecticidal activity against Coptotermes formosanus assessed as mortality at 100 ppm after 7 days by filter paper contact method relative to control; format: functional

SMILES | Activity [1] [%] | Activity [2] [%] | Activity [3] [%] | Activity [4] [%] | Activity [5] [%] | Activity [6] [%] | IC50 [7] [µM] | also measured
C#C[C@@H]1CC[C@@]2(C)C=CC(=O)C(=C)[C@@H]2C1 | 0 | 33 | 100 | 17 | 3 | 93 |  | 
C#C[C@@H]1CC[C@@]2(C)C=CC(=O)C(C)=C2C1 [DEHYDROCHAMAECYNONE] | 0 | 13 | 100 | 7 | 0 | 90 |  | 
C=C1C(=O)O[C@H]2[C@H]3[C@H](C)C(=O)C=C[C@]3(C)CC[C@@H]12 [TUBERIFERINE] |  |  |  |  |  |  | 7.4 | 
C=C1C(=O)C=C[C@]2(C)CC[C@H]3C(=C)C(=O)O[C@H]3[C@@H]12 [DEHYDROBRACHYLAENOLIDE] |  |  |  |  |  |  | 3 | viability at 24 h, 1 µM [8]: 100%; T/C [9]: 75.5%; T/C [10]: -1.4%; viability at 24 h, 10 µM [11]: 93.8%; IC50 [12]: 55 µM; viability at 24 h, 3.2 µM [13]: 90.8%; viability at 24 h, 320 µM [14]: 28.6%; T/C [15]: -3.3%; T/C [16]: 0.1%; viability at 24 h, 100 µM [17]: 29.3%; Activity [7]: Dose-dependent effect; T/C [18]: -0.3%; T/C [19]: 1.1%; T/C [20]: 44.4%; viability at 24 h, 1000 µM [21]: 11.8%; viability at 24 h, 32 µM [22]: 68.8%
C#C[C@@H]1CC[C@@]2(C)C=CC(=O)[C@@H](C)[C@@H]2C1 | 0 | 80 | 100 | 43 | 0 | 97 |  | Activity [23]: 100%; Activity [24]: 100%
C=C1C(=O)O[C@H]2[C@H]3[C@H](C)C(=O)CC[C@]3(C)CC[C@@H]12 |  |  |  |  |  |  | 17 | 
C#C[C@@H]1CC[C@@]2(C)C=CC(=O)[C@@H](C)[C@H]2C1 [CHAMAECYNONE] | 0 | 27 | 100 | 27 | 0 | 97 |  | Activity [23]: 100%; Activity [24]: 87%
C[C@@H]1C(=O)O[C@@H]2[C@H]1CC[C@@]1(C)CCC(=O)[C@@H](C)[C@H]21 |  |  |  |  |  |  | > 1000 | 
C#C[C@@H]1CC[C@@]2(C)CCC(=O)[C@@H](C)[C@@H]2C1 | 0 | 0 | 100 | 0 | 0 | 93 |  | 
